Consider 25 molecules from ChEMBL document CHEMBL1140036, “Novel glucagon receptor antagonists with improved selectivity over the glucose-dependent insulinotropic polypeptide receptor” (J Med Chem, 2008).

For series [1], the target named is Glucagon receptor (Homo sapiens, UniProt P47871). Kind of series: Binding affinity to human cloned GluR expressed in BHK cells. The format is cell-based. Summed up:
(§1)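 Competitive binding on purified plasma membranes from BHK cells expressing the cloned human receptor (glucagon, GIP or GLP-1 receptor). The glucagon receptor protocol follows earlier published work, and the GIP and GLP-1 assays were done the same way.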

The target of series [2] is T1, Gastric inhibitory polypeptide receptor (Homo sapiens, UniProt P48546).
T1 sequence (P48546 whole entry): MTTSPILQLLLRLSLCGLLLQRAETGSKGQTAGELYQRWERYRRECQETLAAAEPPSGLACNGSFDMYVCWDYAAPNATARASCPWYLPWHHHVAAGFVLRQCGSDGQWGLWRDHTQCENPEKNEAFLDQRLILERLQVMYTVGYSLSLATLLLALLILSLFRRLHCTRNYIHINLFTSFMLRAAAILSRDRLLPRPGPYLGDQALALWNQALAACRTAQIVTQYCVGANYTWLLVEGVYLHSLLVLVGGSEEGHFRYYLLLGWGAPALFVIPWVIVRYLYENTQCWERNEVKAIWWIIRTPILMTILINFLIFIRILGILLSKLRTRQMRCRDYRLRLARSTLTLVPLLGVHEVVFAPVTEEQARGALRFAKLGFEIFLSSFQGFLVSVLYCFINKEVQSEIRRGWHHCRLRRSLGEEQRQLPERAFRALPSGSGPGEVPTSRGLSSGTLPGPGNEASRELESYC
Kind of series: Binding affinity to human cloned GIPR expressed in BHK cells. The format is cell-based. The gist of the method: as §1

In series [3] the target is Glucagon-like peptide 1 receptor (Homo sapiens, UniProt P43220). Kind of series: Binding affinity to human cloned GLP1R expressed in BHK cells. The format is cell-based. Summed up:
as §1

The next series deals with BHK. Kind of series: Selectivity ratio of IC50 for human cloned GluR to IC50 for human cloned GLP1R expressed in BHK cells. Type of series: cell-based.
Series [4] has as its target Glucagon receptor (Rattus norvegicus, UniProt P30082). Kind of series: Binding affinity to GlucR in rat liver membrane. The format is cell membranes. Summed up:
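Competitive binding on isolated rat liver membrane preparations, run by the same protocol as the human glucagon receptor binding assay.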

Series [5] concerns Hepatocyte. Kind of series: Inhibition of glucagon-stimulated glycogenolysis in rat hepatocytes. Type of series: functional, cell-based. Summed up:
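Isolated, cultured primary rat hepatocytes were loaded with glycogen and stimulated with 0.5 nM glucagon plus increasing compound concentrations in medium containing 0.1% HSA. Glucose released into the medium was measured after 60 min, and IC50 was derived.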

For series [6], the system named is Hepatocyte. Kind of series: Inhibition of adrenaline-stimulated glycogenolysis in rat hepatocytes up to 25 uM. The format is functional, cell-based. The gist of the method:
(§2)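 Glycogen-loaded cultured primary rat hepatocytes, either unstimulated (basal) or adrenaline-stimulated, in medium with 0.1% HSA. Compounds were tested at concentrations up to 25 µM, and glycogenolysis was read as glucose release.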

Series [7] deals with Hepatocyte. Kind of series: Inhibition of basal glycogenolysis in rat hepatocytes up to 25 uM. Type of series: functional, cell-based. Summed up:
as §2

The test system of series [8] is Hepatocyte. Kind of series: Increase in lactate production in rat hepatocytes. Type of series: functional, cell-based.
Series [9] concerns the target T2, Gastric inhibitory polypeptide receptor (Rattus norvegicus, UniProt P43219).
T2 sequence (P43219 whole entry): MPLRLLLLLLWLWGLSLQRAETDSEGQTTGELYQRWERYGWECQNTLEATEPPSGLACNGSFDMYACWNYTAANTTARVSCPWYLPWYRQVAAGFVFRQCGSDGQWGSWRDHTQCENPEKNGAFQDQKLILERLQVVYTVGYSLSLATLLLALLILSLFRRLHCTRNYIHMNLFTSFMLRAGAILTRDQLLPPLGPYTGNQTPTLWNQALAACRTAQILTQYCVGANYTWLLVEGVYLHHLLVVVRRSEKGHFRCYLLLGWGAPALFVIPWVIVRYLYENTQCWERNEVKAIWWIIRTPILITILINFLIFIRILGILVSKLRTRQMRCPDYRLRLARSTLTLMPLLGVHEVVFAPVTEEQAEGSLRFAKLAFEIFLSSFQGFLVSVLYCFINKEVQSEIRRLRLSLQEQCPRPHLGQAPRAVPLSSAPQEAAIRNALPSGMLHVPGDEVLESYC
Kind of series: Binding affinity to GIPR in rat liver membrane. The format is cell membranes.

In the next series the test system is Pancreas. Kind of series: Inhibition of GIP-stimulated insulin secretion in rat pancreas. Type of series: functional, tissue-based. The gist of the method:
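Isolated perfused rat pancreas: 80 mg/dL glucose at 1-4 min, then 160 mg/dL glucose with compound at 5-50 min, and 500 pM GIP infused at 15-34 min. Portal outflow was collected each minute and insulin measured by radioimmunoassay; n = 4 per group.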

Series [10] is described as follows: Half life in Sprague-Dawley rat at 2 mg/kg, iv. Type of series: ADME, organism-based. The arrangement: dose 2 mg/kg, route intravenous. Particulars: in vivo. The gist of the method:
(§3)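 Fasted male Sprague-Dawley rats (~200 g) were given 2 mg/kg iv or 4 mg/kg po. Vehicle: 5% ethanol, 20% propylene glycol, 10% hydroxypropyl-β-cyclodextrin in phosphate buffer pH 7.5-8.0. EDTA blood was taken by heart puncture under CO2 at 5-360 min (iv) or 15-360 min (po). Plasma was analysed by HTLC-MS/MS, with noncompartmental PK analysis.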

A short description of series [11]: Oral bioavailability in Sprague-Dawley rat at 4 mg/kg. Type of series: ADME, organism-based. The settings on record: in vivo. Summed up: as §3

Active and inactive are the calls of the source.

Sequence of Glucagon-like peptide 1 receptor (P43220 whole entry): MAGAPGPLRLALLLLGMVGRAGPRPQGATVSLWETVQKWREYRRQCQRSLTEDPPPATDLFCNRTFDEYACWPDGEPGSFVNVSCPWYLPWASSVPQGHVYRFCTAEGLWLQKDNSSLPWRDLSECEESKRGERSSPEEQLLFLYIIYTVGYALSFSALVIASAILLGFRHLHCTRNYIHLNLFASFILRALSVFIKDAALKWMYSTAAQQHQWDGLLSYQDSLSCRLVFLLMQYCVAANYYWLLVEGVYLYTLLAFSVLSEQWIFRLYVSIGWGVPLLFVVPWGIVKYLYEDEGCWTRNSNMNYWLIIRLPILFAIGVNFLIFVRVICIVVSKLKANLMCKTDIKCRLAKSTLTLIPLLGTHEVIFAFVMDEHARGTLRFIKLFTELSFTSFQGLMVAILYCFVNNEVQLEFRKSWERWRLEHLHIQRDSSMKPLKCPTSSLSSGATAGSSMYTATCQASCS
Sequence of Glucagon receptor (Homo sapiens, UniProt P47871) (P47871 whole entry): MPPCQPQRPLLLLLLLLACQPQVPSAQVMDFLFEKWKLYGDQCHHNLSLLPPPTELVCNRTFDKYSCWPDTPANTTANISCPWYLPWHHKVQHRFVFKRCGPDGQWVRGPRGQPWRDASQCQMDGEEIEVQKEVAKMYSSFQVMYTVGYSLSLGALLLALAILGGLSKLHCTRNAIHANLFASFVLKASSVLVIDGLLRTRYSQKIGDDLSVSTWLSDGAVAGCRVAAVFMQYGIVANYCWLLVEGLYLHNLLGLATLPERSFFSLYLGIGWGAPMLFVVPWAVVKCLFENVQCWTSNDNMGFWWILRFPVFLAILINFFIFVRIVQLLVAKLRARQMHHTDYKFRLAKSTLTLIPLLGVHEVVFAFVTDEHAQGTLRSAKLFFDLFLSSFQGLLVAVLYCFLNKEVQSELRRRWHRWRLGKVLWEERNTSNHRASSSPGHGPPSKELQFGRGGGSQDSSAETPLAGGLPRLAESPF
Sequence of Glucagon receptor (Rattus norvegicus, UniProt P30082) (P30082 whole entry): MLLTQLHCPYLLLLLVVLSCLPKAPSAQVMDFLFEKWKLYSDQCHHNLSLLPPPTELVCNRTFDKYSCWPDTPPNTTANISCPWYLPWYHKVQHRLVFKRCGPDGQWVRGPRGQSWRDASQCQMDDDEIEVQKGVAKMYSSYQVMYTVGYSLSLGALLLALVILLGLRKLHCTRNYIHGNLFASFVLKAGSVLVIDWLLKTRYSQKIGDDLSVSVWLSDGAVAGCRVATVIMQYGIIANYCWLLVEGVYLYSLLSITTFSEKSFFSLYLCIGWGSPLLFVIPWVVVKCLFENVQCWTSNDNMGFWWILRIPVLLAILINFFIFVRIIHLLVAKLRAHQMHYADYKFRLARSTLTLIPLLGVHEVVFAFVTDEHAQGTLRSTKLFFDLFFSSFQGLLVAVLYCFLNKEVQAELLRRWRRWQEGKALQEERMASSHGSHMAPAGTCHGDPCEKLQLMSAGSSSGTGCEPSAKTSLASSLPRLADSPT

As a reminder, the IC50 is the concentration that gives 50% inhibition. A high value points to weaker potency in that assay. On to `O=C(NC[C@@H](O)C(=O)O)c1ccc(CN(C(=O)Nc2ccccc2)c2ccc(C3=CCCCC3)cc2)cc1`, for which the IC50 was found to be 166 nM on Glucagon receptor [1] and 1390 nM in [2].

As for `O=C(NC[C@@H](O)C(=O)O)c1ccc(CN(C(=O)Nc2cc(Cl)cc(Cl)c2)c2ccc(C3CCCCC3)cc2)cc1`, the IC50 turned out to be 4 nM at Glucagon receptor [1] and 93 nM in series [2].

Regarding `CC(C)(C)[C@H]1CC[C@H](N(Cc2ccc(C(=O)NCCC(=O)O)cc2)C(=O)Nc2cc(C(F)(F)F)cc(C(F)(F)F)c2)CC1`, the IC50 amounted to 16 nM at Glucagon receptor [1] and 93 nM in series [2].

As to `Cc1cc(NC(=O)N(Cc2ccc(C(=O)NC[C@@H](O)C(=O)O)cc2)[C@H]2CC[C@H](C(C)(C)C)CC2)cc(C(F)(F)F)c1`, the values for the IC50 (on Glucagon receptor [1]; in series [2]) were 10 nM and 98 nM, respectively.

Regarding `CC(C)(C)[C@H]1CC[C@H](N(Cc2ccc(C(=O)NC[C@H](O)C(=O)O)cc2)C(=O)Nc2cc(C(F)(F)F)cc(C(F)(F)F)c2)CC1`, the IC50 came out at 82 nM at Glucagon receptor [1], 373 nM in series [2] and 4.88 µM in series [3].

Consider `O=C(O)CCNC(=O)c1ccc(CN(C(=O)Nc2cc(Cl)cc(Cl)c2)c2ccc(C3=CCCCC3)cc2)cc1`, for which the IC50 worked out at 12 nM at Glucagon receptor [1]; 64 nM in series [2]; 5 µM in [3]; 36 nM on Glucagon receptor [4]; 820 nM with Hepatocyte [5]; 216 nM in series [9]. Moreover, the Ratio IC50 in the series on BHK is 400. In addition, the outcome in the series with Hepatocyte [6] and in the series with Hepatocyte [7] was inactive. Moreover, the outcome with Hepatocyte [8] and in the series with Pancreas was Active.

On to `O=C(NCC(O)C(=O)O)c1ccc(CN(C(=O)Nc2cc(Cl)cc(Cl)c2)c2ccc(C3=CCCCC3)cc2)cc1` (racemic), for which the IC50 was found to be 14 nM at Glucagon receptor [1] and 701 nM in series [2].

One may read the half-life as the time needed for the level to fall by half in the phase considered. In general, bioavailability refers to the share of a dose that reaches the circulation, judged against a reference dose that is usually intravenous. Turning to `O=C(NC[C@@H](O)C(=O)O)c1ccc(CN(C(=O)Nc2cc(Br)cc(C(F)(F)F)c2)c2ccc(C3=CCCCC3)cc2)cc1`, the IC50 at Glucagon receptor [1] was found to be 7 nM; in series [2] it was 380 nM. Besides, in [10], the half-life was determined as 46 min. The molecule further registered a bioavailability in series [11] of 14%.

Regarding `COc1cc(NC(=O)N(Cc2ccc(C(=O)NC[C@@H](O)C(=O)O)cc2)c2ccc(C3CCCCC3)cc2)cc(C(F)(F)F)c1`, the figures for the IC50 (at Glucagon receptor [1]; in series [2]) were 9 nM and 145 nM, respectively.

In the case of `CC(C)(C)c1cccc(NC(=O)N(Cc2ccc(C(=O)NC[C@@H](O)C(=O)O)cc2)c2ccc(C3CCCCC3)cc2)c1`, the figures for the IC50 (at Glucagon receptor [1]; in series [2]) were 18 nM and 74 nM, respectively.

On to `O=C(NC[C@@H](O)C(=O)O)c1ccc(CN(C(=O)Nc2cccc(Cl)c2)c2ccc(C3=CCCCC3)cc2)cc1`, for which the IC50 on Glucagon receptor [1] is 14 nM; in [2], 406 nM.

As to `COc1cc(NC(=O)N(Cc2ccc(C(=O)NC[C@@H](O)C(=O)O)cc2)c2ccc(C3=CCCCC3)cc2)cc(C(F)(F)F)c1`, the IC50 was determined as 14 nM on Glucagon receptor [1] and 279 nM in [2]. For the same molecule, the half-life in series [10] came to 53 min. Also, the bioavailability in [11] was 7%.

Take `CC(C)(C)c1ccc(N(Cc2ccc(C(=O)NCC(O)C(=O)O)cc2)C(=O)Nc2ccc(OC(F)(F)F)cc2)cc1` (racemic): the results for the IC50 (on Glucagon receptor [1]; in series [2]) were 55 nM and 315 nM, respectively.

Regarding `CSc1cccc(NC(=O)N(Cc2ccc(C(=O)NC[C@@H](O)C(=O)O)cc2)c2ccc(C3CCCCC3)cc2)c1`, the results for the IC50 (on Glucagon receptor [1]; in series [2]) were 9 nM and 411 nM, respectively. In series [10], the half-life turned out to be 43 min. This molecule also returned a bioavailability in [11] of 8%.

Take `CC(C)(C)C1CCC(N(Cc2ccc(C(=O)NCCC(=O)O)cc2)C(=O)Nc2ccc(OC(F)(F)F)cc2)CC1` (stereo not given): the IC50 on Glucagon receptor [1] is 23.4 nM; in [2], 28.3 nM; in [3], 2.54 µM; on Glucagon receptor [4], 23 nM; in series [9], 42 nM. The outcome in the series with Pancreas was Active.

For `O=C(NC[C@@H](O)C(=O)O)c1ccc(CN(C(=O)Nc2ccc(SC(F)(F)F)cc2)c2ccc(C3CCCCC3)cc2)cc1`, the results for the IC50 (on Glucagon receptor [1]; in [2]) were 6 nM and 12 nM, respectively.

For the molecule `CC(C)(C)[C@H]1CC[C@H](N(Cc2ccc(C(=O)NC[C@@H](O)C(=O)O)cc2)C(=O)Nc2cc(C(F)(F)F)cc(C(F)(F)F)c2)CC1`, the values for the IC50 (at Glucagon receptor [1]; in series [2]; in series [3]) were 8 nM, 87 nM and 7.73 µM, respectively. This molecule displayed a half-life in [10] of 41 min. The bioavailability in series [11] was determined as 11%.

For `CS(=O)(=O)c1cc(NC(=O)N(Cc2ccc(C(=O)NC[C@@H](O)C(=O)O)cc2)c2ccc(C3=CCCCC3)cc2)ccc1OC(F)(F)F`, the IC50 at Glucagon receptor [1] came out at 5 nM; in series [2] it was 497 nM. In series [10], this molecule came in with a half-life of 55 min. The same molecule yielded a bioavailability in [11] of 10%.

As to `N#Cc1ccc(NC(=O)N(Cc2ccc(C(=O)NC[C@@H](O)C(=O)O)cc2)c2ccc(C3CCCCC3)cc2)cc1C(F)(F)F`, the IC50 on Glucagon receptor [1] stood at 9 nM; in series [2], 198 nM.

With `O=C(NC[C@@H](O)C(=O)O)c1ccc(CN(C(=O)Nc2ccc3c(c2)C(F)(F)OC(F)(F)O3)c2ccc(C3=CCCCC3)cc2)cc1`, the IC50 was 6 nM on Glucagon receptor [1] and 83 nM in [2].

`CO[C@H](CNC(=O)c1ccc(CN(C(=O)Nc2cc(Cl)cc(Cl)c2)c2ccc(C3=CCCCC3)cc2)cc1)C(=O)O`: the IC50 was determined as 693 nM on Glucagon receptor [1], 3020 nM in [2] and 21.8 µM in series [3].

With `CC(C)(C)c1ccc(N(Cc2ccc(C(=O)NCCC(=O)O)cc2)C(=O)Nc2ccc(OC(F)(F)F)cc2)cc1`, the IC50 at Glucagon receptor [1] worked out at 36 nM; in series [2], 38 nM; in [3], 10.8 µM.

As for `Cc1cc(C)cc(NC(=O)N(Cc2ccc(C(=O)NC[C@@H](O)C(=O)O)cc2)[C@H]2CC[C@H](C(C)(C)C)CC2)c1`, the IC50 at Glucagon receptor [1] worked out at 27 nM; in [2], 220 nM.

Regarding `O=C(NC[C@H](O)C(=O)O)c1ccc(CN(C(=O)Nc2cc(Cl)cc(Cl)c2)c2ccc(C3=CCCCC3)cc2)cc1`, the IC50 on Glucagon receptor [1] was 51 nM; in series [2], 445 nM; in series [3], 9.32 µM.

Turning to `O=C(NC[C@@H](O)C(=O)O)c1ccc(CN(C(=O)Nc2cccc(Br)c2)c2ccc(C3CCCCC3)cc2)cc1`, the results for the half-maximal inhibitory concentration (IC50) (at Glucagon receptor [1]; in series [2]) were 8 nM and 216 nM, respectively. Moreover, the half-life in series [10] is 72 min. In series [11], this molecule registered a bioavailability of 21%.
